Experimental data reported in ChEMBL document CHEMBL5058577, “EUbOPEN Chemogenomics Library 2 (Multiplex)” (2022).

Tested on: U2OS
Assay: Multiplex assay against U2OS
Assay type: toxicity, cell-based
Settings: human
Method in brief: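 On a CQ1 microscope at 37°C and 5% CO2, live cells were imaged after compound addition. They had been stained at seeding with Hoechst33342, BioTracker Green Microtubule Cytoskeleton Dye, MitoTracker Red and Annexin V Alexa Fluor 680. CellPathfinder machine-learning gating assigned cells to Hoechst high-intensity objects or normal cells, normal cells to healthy, pyknosed or fragmented nuclei, and pyknosed cells to mitotic or apoptotic. Tubulin, mitochondrial-mass and membrane-permeability phenotypes are per cents of healthy-nucleus cells.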

[1] = 12 h, 1 µM, compound concentration 1 uM, replicate 1
[2] = 12 h, 1 µM, compound concentration 1 uM, replicate 2
[3] = 12 h, 10 µM, compound concentration 10 uM, replicate 1
[4] = 12 h, 10 µM, compound concentration 10 uM, replicate 2
[5] = 24 h, 1 µM, compound concentration 1 uM, replicate 1
[6] = 24 h, 1 µM, compound concentration 1 uM, replicate 2
[7] = 24 h, 10 µM, compound concentration 10 uM, replicate 1
[8] = 24 h, 10 µM, compound concentration 10 uM, replicate 2
[9] = 48 h, 1 µM, compound concentration 1 uM, replicate 1
[10] = 48 h, 1 µM, compound concentration 1 uM, replicate 2
[11] = 48 h, 10 µM, compound concentration 10 uM, replicate 1
[12] = 48 h, 10 µM, compound concentration 10 uM, replicate 2

CN(C)c1ccnc2sc3c(=O)n(N4CCCCCC4)cnc3c12
Population Apoptotic (%) [1]: 81% | Population Fragmented Nuclei (%) [1]: 19% | Population Healthy Nuclei (%) [1]: 72% | Population Hoechst High Intensity Objects (%) [1]: 1% | Population Membrane Permeable-Phenotype (%) [1]: 4% | Population Mitochondria Different-Phenotype (%) [1]: 2% | Population Mitotic Cells (%) [1]: 18% | Population Normal (%) [1]: 98% | Population Pyknosed Nuclei (%) [1]: 7% | Population Tubulin-Different-Phenotype (%) [1]: 2% | Total Cell Count [1]: 284 | Population Apoptotic (%) [2]: 87% | Population Fragmented Nuclei (%) [2]: 16% | Population Healthy Nuclei (%) [2]: 77% | Population Membrane Permeable-Phenotype (%) [2]: 6% | Population Mitotic Cells (%) [2]: 12% | Population Pyknosed Nuclei (%) [2]: 6% | Total Cell Count [2]: 132 | Population Apoptotic (%) [3]: 41% | Population Fragmented Nuclei (%) [3]: 30% | Population Healthy Nuclei (%) [3]: 56% | Population Hoechst High Intensity Objects (%) [3]: 4% | Population Membrane Permeable-Phenotype (%) [3]: 30% | Population Mitochondria Different-Phenotype (%) [3]: 14% | Population Mitotic Cells (%) [3]: 58% | Population Normal (%) [3]: 95% | Population Pyknosed Nuclei (%) [3]: 12% | Population Tubulin-Different-Phenotype (%) [3]: 20% | Total Cell Count [3]: 249 | Population Apoptotic (%) [4]: 88% | Population Fragmented Nuclei (%) [4]: 18% | Population Healthy Nuclei (%) [4]: 71% | Population Hoechst High Intensity Objects (%) [4]: 5% | Population Membrane Permeable-Phenotype (%) [4]: 23% | Population Mitochondria Different-Phenotype (%) [4]: 27% | Population Mitotic Cells (%) [4]: 11% | Population Normal (%) [4]: 94% | Population Pyknosed Nuclei (%) [4]: 9% | Population Tubulin-Different-Phenotype (%) [4]: 22% | Total Cell Count [4]: 101 | Population Apoptotic (%) [5]: 87% | Population Fragmented Nuclei (%) [5]: 16% | Population Healthy Nuclei (%) [5]: 72% | Population Hoechst High Intensity Objects (%) [5]: 2% | Population Membrane Permeable-Phenotype (%) [5]: 3% | Population Mitochondria Different-Phenotype (%) [5]: 3% | Population Mitotic Cells (%) [5]: 12% | Population Normal (%) [5]: 97% | Population Pyknosed Nuclei (%) [5]: 10% | Population Tubulin-Different-Phenotype (%) [5]: 1% | Total Cell Count [5]: 326 | Population Apoptotic (%) [6]: 72% | Population Fragmented Nuclei (%) [6]: 15% | Population Healthy Nuclei (%) [6]: 76% | Population Membrane Permeable-Phenotype (%) [6]: 6% | Population Mitotic Cells (%) [6]: 27% | Population Pyknosed Nuclei (%) [6]: 7% | Population Tubulin-Different-Phenotype (%) [6]: 4% | Total Cell Count [6]: 150 | Population Apoptotic (%) [7]: 68% | Population Fragmented Nuclei (%) [7]: 28% | Population Healthy Nuclei (%) [7]: 56% | Population Hoechst High Intensity Objects (%) [7]: 4% | Population Membrane Permeable-Phenotype (%) [7]: 22% | Population Mitochondria Different-Phenotype (%) [7]: 15% | Population Mitotic Cells (%) [7]: 31% | Population Normal (%) [7]: 95% | Population Pyknosed Nuclei (%) [7]: 15% | Population Tubulin-Different-Phenotype (%) [7]: 14% | Total Cell Count [7]: 260 | Population Apoptotic (%) [8]: 100% | Population Fragmented Nuclei (%) [8]: 11% | Population Healthy Nuclei (%) [8]: 75% | Population Hoechst High Intensity Objects (%) [8]: 3% | Population Membrane Permeable-Phenotype (%) [8]: 23% | Population Mitochondria Different-Phenotype (%) [8]: 25% | Population Mitotic Cells (%) [8]: 0% | Population Normal (%) [8]: 96% | Population Pyknosed Nuclei (%) [8]: 13% | Population Tubulin-Different-Phenotype (%) [8]: 24% | Total Cell Count [8]: 108 | Population Apoptotic (%) [9]: 90% | Population Fragmented Nuclei (%) [9]: 17% | Population Healthy Nuclei (%) [9]: 74% | Population Hoechst High Intensity Objects (%) [9]: 2% | Population Membrane Permeable-Phenotype (%) [9]: 4% | Population Mitochondria Different-Phenotype (%) [9]: 1% | Population Mitotic Cells (%) [9]: 9% | Population Normal (%) [9]: 97% | Population Pyknosed Nuclei (%) [9]: 8% | Population Tubulin-Different-Phenotype (%) [9]: 2% | Total Cell Count [9]: 486 | Population Apoptotic (%) [10]: 92% | Population Fragmented Nuclei (%) [10]: 15% | Population Healthy Nuclei (%) [10]: 72% | Population Membrane Permeable-Phenotype (%) [10]: 5% | Population Mitochondria Different-Phenotype (%) [10]: 5% | Population Mitotic Cells (%) [10]: 7% | Population Pyknosed Nuclei (%) [10]: 11% | Total Cell Count [10]: 239 | Population Apoptotic (%) [11]: 68% | Population Fragmented Nuclei (%) [11]: 28% | Population Healthy Nuclei (%) [11]: 57% | Population Hoechst High Intensity Objects (%) [11]: 4% | Population Membrane Permeable-Phenotype (%) [11]: 15% | Population Mitochondria Different-Phenotype (%) [11]: 11% | Population Mitotic Cells (%) [11]: 31% | Population Normal (%) [11]: 95% | Population Pyknosed Nuclei (%) [11]: 14% | Population Tubulin-Different-Phenotype (%) [11]: 7% | Total Cell Count [11]: 325 | Population Apoptotic (%) [12]: 72% | Population Fragmented Nuclei (%) [12]: 15% | Population Healthy Nuclei (%) [12]: 61% | Population Hoechst High Intensity Objects (%) [12]: 9% | Population Membrane Permeable-Phenotype (%) [12]: 21% | Population Mitochondria Different-Phenotype (%) [12]: 19% | Population Mitotic Cells (%) [12]: 27% | Population Normal (%) [12]: 90% | Population Pyknosed Nuclei (%) [12]: 22% | Population Tubulin-Different-Phenotype (%) [12]: 23% | Total Cell Count [12]: 140
